# Data reported in ChEMBL document CHEMBL5550118, “Human mitochondrial glutathione transferases: Kinetic parameters and accommodation of a mitochondria-targeting group in substrates” (Bioorg Med Chem, 2024).
# B1: Glutathione S-transferase A1 (Homo sapiens), P08263 (protein)
# chain: MAEKPKLHYFNARGRMESTRWLLAAAGVEFEEKFIKSAEDLDKLRNDGYLMFQQVPMVEIDGMKLVQTRAILNYIASKYNLYGKDIKERALIDMYIEGIADLGEMILLLPVCPPEEKDAKLALIKEKIKNRYFPAFEKVLKSHGQDYLVGNKLSRADIHLVELLYYVEELDSSLISSFPLLKALKTRISNLPTVKKFLQPGSPRKPPMDEKSLEEARKIFRF
# B2: Glutathione S-transferase A4 (Homo sapiens), O15217 (protein)
# chain: MAARPKLHYPNGRGRMESVRWVLAAAGVEFDEEFLETKEQLYKLQDGNHLLFQQVPMVEIDGMKLVQTRSILHYIADKHNLFGKNLKERTLIDMYVEGTLDLLELLIMHPFLKPDDQQKEVVNMAQKAIIRYFPVFEKILRGHGQSFLVGNQLSLADVILLQTILALEEKIPNILSAFPFLQEYTVKLSNIPTIKRFLEPGSKKKPPPDEIYVRTVYNIFRP
# B3: Glutathione S-transferase kappa 1 (Homo sapiens), Q9Y2Q3 (protein)
# chain: MGPLPRTVELFYDVLSPYSWLGFEILCRYQNIWNINLQLRPSLITGIMKDSGNKPPGLLPRKGLYMANDLKLLRHHLQIPIHFPKDFLSVMLEKGSLSAMRFLTAVNLEHPEMLEKASRELWMRVWSRNEDITEPQSILAAAEKAGMSAEQAQGLLEKIATPKVKNQLKETTEAACRYGAFGLPITVAHVDGQTHMLFGSDRMELLAHLLGEKWMGPIPPAVNARL
# Columns and labels:
# [1] = GSH reactivity in […] at 30 degreeC assessed as second-order reaction rate constant; type: ADME; settings: buffer
# [2] = substrate: O=C(NCCCCC[P+](c1ccccc1)(c1ccccc1)c1ccccc1)c1cc([N+](=O)O)ccc1Cl; experiment: Substrate activity at N-terminal His6 tagged human GSTA1-1 expressed in Escherichia coli BL21(DE3) assessed as catalytic constant at pH 8 at 30 degreeC by Lineweaver-Burk plot analysis
# How it was run: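 Assayed in 0.1 M HEPES-HCl pH 8 at 30°C. GSH fixed at 10 mM and chloronitrobenzene substrate varied 0.0625–2 mM. Initial rate of GS-conjugate formation read by UV absorbance at a substrate-specific wavelength. Background chemical rate (triplicate) subtracted. Triplicate rates, kcat from best-line fit of double-reciprocal plot.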
# [3] = substrate: O=[N+]([O-])c1ccc(Cl)c([N+](=O)[O-])c1; experiment: Substrate activity at N-terminal His6 tagged human GSTA1-1 expressed in Escherichia coli BL21(DE3) assessed as Km at pH 8 at 30 degreeC by Michaelis-Menten analysis
# How it was run: (§1)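 His6/TEV-tagged human GST was expressed in E. coli BL21(DE3) and purified on Ni-NTA. Assays used 0.1 M HEPES-HCl, pH 8, 30 °C. One substrate was varied: CDNB or chloronitrobenzene derivatives (derivatives 0.0625–2 mM) with 10 mM GSH, or GSH with 1 mM CDNB. Initial conjugate-formation rates were read at substrate-specific wavelengths, in triplicate. Triplicate background rates were subtracted. Enzyme amount was adjusted as needed. Fit by Michaelis–Menten non-linear regression or Lineweaver–Burk.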
# [4] = substrate: O=[N+]([O-])c1ccc(Cl)c([N+](=O)[O-])c1; experiment: Substrate activity at N-terminal His6 tagged human GSTA1-1 expressed in Escherichia coli BL21(DE3) assessed as Kcat/Km at pH 6.5 at 30 degreeC by Michaelis-Menten analysis
# How it was run: (§2)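 N-terminal His6/TEV-tagged human enzyme, expressed in E. coli BL21(DE3) and Ni-NTA purified. Run in 0.1 M sodium phosphate, pH 6.5, 30 °C. CDNB was varied with GSH fixed at 10 mM, or GSH was varied with CDNB fixed at 1 mM (GSH constants apparent). Conjugate formation read at 340 nm as initial rates over ≥1 min, in triplicate. A single background rate was subtracted, then fitted to Michaelis–Menten by non-linear regression.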
# [5] = substrate: O=[N+]([O-])c1ccc(Cl)c([N+](=O)[O-])c1; experiment: Substrate activity at N-terminal His6 tagged human GSTA1-1 expressed in Escherichia coli BL21(DE3) assessed as catalytic constant at pH 6.5 at 30 degreeC by Michaelis-Menten analysis; how it was run: as §2
# [6] = substrate: O=[N+]([O-])c1ccc(Cl)c([N+](=O)[O-])c1; experiment: Substrate activity at N-terminal His6 tagged human GSTA1-1 expressed in Escherichia coli BL21(DE3) assessed as Km at pH 6.5 at 30 degreeC by Michaelis-Menten analysis; how it was run: as §2
# [7] = substrate: O=C(NCCCCC[P+](c1ccccc1)(c1ccccc1)c1ccccc1)c1cc([N+](=O)O)ccc1Cl; experiment: (§3) Substrate activity at N-terminal His6 tagged human GSTA1-1 expressed in Escherichia coli BL21(DE3) assessed as Kcat/Km at pH 8 at 30 degreeC by Lineweaver-Burk plot analysis
# How it was run: (§4)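 N-terminal His6/TEV-tagged enzyme was expressed in E. coli BL21(DE3) by IPTG induction at 15 °C and purified on Ni-NTA. Assays used 0.1 M HEPES-HCl pH 8, 30°C, with GSH fixed at 10 mM and substrate varied from 0.0625 to 2 mM. Conjugate formation was read by UV absorbance, and initial rates were measured in triplicate after subtracting the background rate. Constants came from a double-reciprocal Lineweaver-Burk fit.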
# [8] = substrate: O=C(NCCCCC[P+](c1ccccc1)(c1ccccc1)c1ccccc1)c1ccc(Cl)c([N+](=O)[O-])c1; experiment: as §3; how it was run: as §4
# [9] = substrate: COC(=O)c1cc([N+](=O)O)ccc1Cl; experiment: as §3; how it was run: as §4
# [10] = substrate: COC(=O)c1ccc(Cl)c([N+](=O)[O-])c1; experiment: as §3; how it was run: as §4
# [11] = substrate: O=[N+]([O-])c1ccc(Cl)c([N+](=O)[O-])c1; experiment: (§5) Substrate activity at N-terminal His6 tagged human GSTA1-1 expressed in Escherichia coli BL21(DE3) assessed as Kcat/Km at pH 8 at 30 degreeC by Michaelis-Menten analysis; how it was run: as §1
# [12] = substrate: O=[N+]([O-])c1cc([N+](=O)[O-])c(NCCCC[P+](c2ccccc2)(c2ccccc2)c2ccccc2)cc1Cl; experiment: as §5; how it was run: as §1
# [13] = substrate: O=[N+]([O-])c1ccc(Cl)c([N+](=O)[O-])c1; experiment: Substrate activity at N-terminal His6 tagged human GSTA1-1 expressed in Escherichia coli BL21(DE3) assessed as catalytic constant at pH 8 at 30 degreeC by Michaelis-Menten analysis; how it was run: as §1
# [14] = substrate: O=[N+]([O-])c1ccc(Cl)c([N+](=O)[O-])c1; experiment: Substrate activity at N-terminal His6 tagged human GSTA4-4 expressed in Escherichia coli BL21(DE3) assessed as Km at pH 6.5 at 30 degreeC by Michaelis-Menten analysis; how it was run: as §2
# [15] = substrate: O=[N+]([O-])c1ccc(Cl)c([N+](=O)[O-])c1; experiment: (§6) Substrate activity at N-terminal His6 tagged human GSTA4-4 expressed in Escherichia coli BL21(DE3) assessed as Kcat/Km at pH 8 at 30 degreeC by Michaelis-Menten analysis; how it was run: as §1
# [16] = substrate: O=[N+]([O-])c1cc([N+](=O)[O-])c(NCCCC[P+](c2ccccc2)(c2ccccc2)c2ccccc2)cc1Cl; experiment: as §6; how it was run: as §1
# [17] = substrate: O=[N+]([O-])c1ccc(Cl)c([N+](=O)[O-])c1; experiment: Substrate activity at N-terminal His6 tagged human GSTA4-4 expressed in Escherichia coli BL21(DE3) assessed as Km at pH 8 at 30 degreeC by Michaelis-Menten analysis; how it was run: as §1
# [18] = substrate: O=[N+]([O-])c1ccc(Cl)c([N+](=O)[O-])c1; experiment: Substrate activity at N-terminal His6 tagged human GSTA4-4 expressed in Escherichia coli BL21(DE3) assessed as catalytic constant at pH 8 at 30 degreeC by Michaelis-Menten analysis; how it was run: as §1
# [19] = substrate: COC(=O)c1cc([N+](=O)O)ccc1Cl; experiment: Substrate activity at N-terminal His6 tagged human GSTA4-4 expressed in Escherichia coli BL21(DE3) assessed as catalytic constant at pH 8 at 30 degreeC by Lineweaver-Burk plot analysis; how it was run: as §4
# [20] = substrate: O=[N+]([O-])c1ccc(Cl)c([N+](=O)[O-])c1; experiment: Substrate activity at N-terminal His6 tagged human GSTA4-4 expressed in Escherichia coli BL21(DE3) assessed as catalytic constant at pH 6.5 at 30 degreeC by Michaelis-Menten analysis; how it was run: as §2
# [21] = substrate: O=[N+]([O-])c1ccc(Cl)c([N+](=O)[O-])c1; experiment: Substrate activity at N-terminal His6 tagged human GSTA4-4 expressed in Escherichia coli BL21(DE3) assessed as Kcat/Km at pH 6.5 at 30 degreeC by Michaelis-Menten analysis; how it was run: as §2
# [22] = substrate: O=C(NCCCCC[P+](c1ccccc1)(c1ccccc1)c1ccccc1)c1ccc(Cl)c([N+](=O)[O-])c1; experiment: (§7) Substrate activity at N-terminal His6 tagged human GSTA4-4 expressed in Escherichia coli BL21(DE3) assessed as Kcat/Km at pH 8 at 30 degreeC by Lineweaver-Burk plot analysis; how it was run: as §4
# [23] = substrate: COC(=O)c1cc([N+](=O)O)ccc1Cl; experiment: as §7; how it was run: as §4
# [24] = substrate: COC(=O)c1ccc(Cl)c([N+](=O)[O-])c1; experiment: as §7; how it was run: as §4
# [25] = substrate: COC(=O)c1cc([N+](=O)O)ccc1Cl; experiment: (§8) Substrate activity at N-terminal His6 tagged human GSTK1-1 expressed in Escherichia coli BL21(DE3) assessed as Kcat/Km at pH 8 at 30 degreeC by Lineweaver-Burk plot analysis; how it was run: as §4
# [26] = substrate: COC(=O)c1ccc(Cl)c([N+](=O)[O-])c1; experiment: as §8; how it was run: as §4
# [27] = substrate: O=[N+]([O-])c1ccc(Cl)c([N+](=O)[O-])c1; experiment: Substrate activity at N-terminal His6 tagged human GSTK1-1 expressed in Escherichia coli BL21(DE3) assessed as catalytic constant at pH 8 at 30 degreeC by Michaelis-Menten analysis; how it was run: as §1
# [28] = substrate: O=[N+]([O-])c1ccc(Cl)c([N+](=O)[O-])c1; experiment: (§9) Substrate activity at N-terminal His6 tagged human GSTK1-1 expressed in Escherichia coli BL21(DE3) assessed as Kcat/Km at pH 8 at 30 degreeC by Michaelis-Menten analysis; how it was run: as §1
# [29] = substrate: O=[N+]([O-])c1cc([N+](=O)[O-])c(NCCCC[P+](c2ccccc2)(c2ccccc2)c2ccccc2)cc1Cl; experiment: as §9; how it was run: as §1
# [30] = substrate: O=[N+]([O-])c1ccc(Cl)c([N+](=O)[O-])c1; experiment: Substrate activity at N-terminal His6 tagged human GSTK1-1 expressed in Escherichia coli BL21(DE3) assessed as Km at pH 8 at 30 degreeC by Michaelis-Menten analysis; how it was run: as §1
# [31] = substrate: COC(=O)c1cc([N+](=O)O)ccc1Cl; experiment: Substrate activity at N-terminal His6 tagged human GSTK1-1 expressed in Escherichia coli BL21(DE3) assessed as catalytic constant at pH 8 at 30 degreeC by Lineweaver-Burk plot analysis; how it was run: as §4
molecule,measurement,setting,value
O=[N+]([O-])c1ccc(Cl)c([N+](=O)[O-])c1 [DINITROCHLOROBENZENE],K,[1],5.05 10^-5/mM/s
O=[N+]([O-])c1cc([N+](=O)[O-])c(NCCCC[P+](c2ccccc2)(c2ccccc2)c2ccccc2)cc1Cl,K,[1],1.5 10^-5/mM/s
COC(=O)c1ccc(Cl)c([N+](=O)[O-])c1,K,[1],2.92 10^-6/mM/s
B1,kcat,[2],4.67 10^-2/s
same,Km,[3],128 µM
same,kcat/Km,[4],71900 M⁻¹ s⁻¹
same,kcat,[5],35.4 s⁻¹
same,Km,[6],492 µM
same,kcat/Km,[7],6.49 10^-2/mM/s
same,kcat/Km,[8],21600 M⁻¹ s⁻¹
same,kcat/Km,[9],1380 M⁻¹ s⁻¹
same,kcat/Km,[10],4320 M⁻¹ s⁻¹
same,kcat/Km,[11],353000 M⁻¹ s⁻¹
same,kcat/Km,[12],101000 M⁻¹ s⁻¹
same,kcat,[13],45.3 s⁻¹
B2,Km,[14],5200 µM
same,kcat/Km,[15],19500 M⁻¹ s⁻¹
same,kcat/Km,[16],32200 M⁻¹ s⁻¹
same,Km,[17],253 µM
same,kcat,[18],4.94 s⁻¹
same,kcat,[19],5.61 10^-2/s
same,kcat,[20],14.9 s⁻¹
same,kcat/Km,[21],2930 M⁻¹ s⁻¹
same,kcat/Km,[22],2570 M⁻¹ s⁻¹
same,kcat/Km,[23],5.91 10^-2/mM/s
same,kcat/Km,[24],146 M⁻¹ s⁻¹
B3,kcat/Km,[25],6.13 10^-2/mM/s
same,kcat/Km,[26],351 M⁻¹ s⁻¹
same,kcat,[27],14.6 s⁻¹
same,kcat/Km,[28],7670 M⁻¹ s⁻¹
same,kcat/Km,[29],287 M⁻¹ s⁻¹
same,Km,[30],1900 µM
same,kcat,[31],9.45 10^-2/s
